What is called Ki is a measure of affinity in units of concentration, obtained from inhibition or displacement.

SMILES strings stand for the structures.

Drawing on ChEMBL document CHEMBL1137359, “Potent and orally bioavailable 8-bicyclo[2.2.2]octylxanthines as adenosine A1 receptor antagonists” (J Med Chem, 2006), this text covers Ki, Activity and Ratio Ki for 25 molecules.

The target in experiment [1] is T1, Adenosine receptor A1 (Homo sapiens, UniProt P30542).
T1 sequence (P30542 whole entry): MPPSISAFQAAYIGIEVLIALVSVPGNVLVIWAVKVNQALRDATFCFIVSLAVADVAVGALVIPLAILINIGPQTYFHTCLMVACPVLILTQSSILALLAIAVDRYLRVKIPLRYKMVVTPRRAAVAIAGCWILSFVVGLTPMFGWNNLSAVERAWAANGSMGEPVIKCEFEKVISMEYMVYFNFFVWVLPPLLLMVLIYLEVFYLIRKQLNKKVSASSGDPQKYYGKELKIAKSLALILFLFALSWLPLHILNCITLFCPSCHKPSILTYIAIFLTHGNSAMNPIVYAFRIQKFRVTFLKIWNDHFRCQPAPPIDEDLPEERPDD
The experiment is described as follows: Displacement of [125I]ABA from human adenosine A1 receptor expressed in CHOK1 cells. It is filed as cell-based, CHO-K1. In a few lines:
(§1)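 Membranes from stably transfected CHO-K1 (hA1) or HEK (hA2A, hA2B, hA3) cells, 2 h at room temperature in 50 mM HEPES pH 7.4, 1 mM EDTA, 5 mM MgCl2, 1 U/mL adenosine deaminase. 5% DMSO final except hA3. Full curves 10^-11–10^-5 M, seven concentrations, four determinations each. Filtration, γ-counting, Ki derived.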
For orientation: Loss of bound radioactivity is the signal in a displacement assay; it reports binding, not function.

The target of experiment [2] is T2, Adenosine receptor A2a (Homo sapiens, UniProt P29274). The experiment is described as follows: Displacement of [125I]ZM-241385 from human adenosine A2A receptor expressed in HEK cells. The format is cell-based, HEK293. A digest of the protocol:
as §1

The target of experiment [3] is T3, Adenosine receptor A2b (Homo sapiens) (UniProt P29275).
T3 sequence (whole entry): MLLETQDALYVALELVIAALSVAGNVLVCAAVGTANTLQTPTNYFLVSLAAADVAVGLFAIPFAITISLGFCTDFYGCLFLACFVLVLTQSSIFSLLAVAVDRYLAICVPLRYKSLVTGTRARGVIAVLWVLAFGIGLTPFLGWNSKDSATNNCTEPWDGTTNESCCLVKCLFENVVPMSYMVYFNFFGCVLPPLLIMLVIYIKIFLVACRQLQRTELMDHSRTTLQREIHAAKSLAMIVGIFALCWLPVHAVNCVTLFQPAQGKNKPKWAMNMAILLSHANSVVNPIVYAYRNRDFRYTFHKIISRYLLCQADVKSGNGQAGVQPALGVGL
Description: Displacement of [125I]3-(4-aminobenzyl)-8-phenyloxyacetate-1-propyl-xanthine from human adenosine A2B receptor expressed in HEK cells relative to control. To be noted: HEK293. It is filed as cell-based. The arrangement: concentration or dose not given beside the values. In a few lines: (§2)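 Single-point screen at 1 µM antagonist, run in duplicate, on transfected-cell membranes: CHO-K1 (hA1), HEK (hA2A, hA2B, hA3). 2 h at room temperature in 50 mM HEPES pH 7.4, 1 mM EDTA, 5 mM MgCl2, 1 U/mL adenosine deaminase; 5% DMSO except hA3. Nonspecific binding with 50 µM XAC, or 10 µM BW-1433 for hA3. Result is % radioligand bound relative to control.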

Experiment [4] concerns the target T4, Adenosine receptor A3 (Homo sapiens) (UniProt P0DMS8).
T4 sequence (whole entry): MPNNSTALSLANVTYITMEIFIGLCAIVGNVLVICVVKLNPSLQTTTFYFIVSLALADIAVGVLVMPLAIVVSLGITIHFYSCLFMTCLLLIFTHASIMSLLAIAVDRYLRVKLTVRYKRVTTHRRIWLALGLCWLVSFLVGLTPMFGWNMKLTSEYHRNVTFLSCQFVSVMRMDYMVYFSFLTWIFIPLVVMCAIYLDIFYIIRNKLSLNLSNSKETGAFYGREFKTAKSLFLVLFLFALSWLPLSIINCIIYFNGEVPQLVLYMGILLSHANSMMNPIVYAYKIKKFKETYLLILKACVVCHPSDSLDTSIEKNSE
Description: Displacement of [125I]ABA from human adenosine A3 receptor expressed in HEK cells relative to control. It is filed as cell-based. The arrangement: concentration or dose not given beside the values. As to conditions: HEK293. In a few lines: as §2

Experiment [5] deals with Adenosine receptors; A1 & A2a (Homo sapiens) (UniProt P30542+P29274). The experiment is described as follows: Selectivity for human adenosine A1 receptor over human adenosine A2A receptor. The format is protein assay.
Adenosine receptors; A1 & A2a (Homo sapiens), sequence (P29274 whole entry, looked up, one chain of several): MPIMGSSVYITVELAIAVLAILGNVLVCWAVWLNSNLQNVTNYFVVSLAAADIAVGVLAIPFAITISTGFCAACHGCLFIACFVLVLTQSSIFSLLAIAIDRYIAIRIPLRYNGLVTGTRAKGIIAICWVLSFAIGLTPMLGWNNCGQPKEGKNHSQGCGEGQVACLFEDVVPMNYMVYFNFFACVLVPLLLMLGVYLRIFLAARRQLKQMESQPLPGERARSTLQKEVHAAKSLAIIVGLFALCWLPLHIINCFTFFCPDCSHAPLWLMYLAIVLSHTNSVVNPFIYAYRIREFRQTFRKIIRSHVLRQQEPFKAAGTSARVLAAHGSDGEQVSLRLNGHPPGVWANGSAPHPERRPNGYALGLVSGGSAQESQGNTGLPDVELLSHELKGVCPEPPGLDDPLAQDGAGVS
Experiment [6] concerns the target T5, Adenosine receptor A2b (Homo sapiens, UniProt P29275).
T5 sequence (P29275 whole entry): T3 sequence (whole entry)
Description: Displacement of [125I]3-(4-aminobenzyl)-8-phenyloxyacetate-1-propyl-xanthine from human adenosine A2B receptor expressed in HEK cells. It is filed as cell-based, HEK293. A digest of the protocol: as §1

Experiment [7] addresses T6, Adenosine receptor A1 (Homo sapiens) (UniProt P30542).
T6 sequence (whole entry): T1 sequence (P30542 whole entry)
Description: Displacement of [125I]ABA from human adenosine A1 receptor expressed in CHOK1 cells relative to control. The format is cell-based. Also noted: concentration or dose not given beside the values. To be noted: CHO-K1. A digest of the protocol: as §2

Experiment [8] deals with T2, Adenosine receptor A2a. The experiment is described as follows: Displacement of [125I]ZM-241385 from human adenosine A2A receptor expressed in HEK cells relative to control. Also noted: concentration or dose not given beside the values. As to conditions: HEK293. The format is cell-based. A digest of the protocol:
as §2

In experiment [9] the target is T7, Adenosine receptor A3 (Homo sapiens, UniProt P0DMS8).
T7 sequence (P0DMS8 whole entry): T4 sequence (whole entry)
Description: Displacement of [125I]ABA from human adenosine A3 receptor expressed in HEK cells. The format is cell-based, HEK293. A digest of the protocol:
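Membranes from stably transfected CHO-K1 (hA1) or HEK (hA2A, hA2B, hA3) cells, 2 h at room temperature in 50 mM HEPES pH 7.4, 1 mM EDTA, 5 mM MgCl2, 1 U/mL adenosine deaminase. 5% DMSO final except hA3. Radioligands: 0.3 nM (hA1) or 0.6 nM (hA3) 125I-ABA, 0.7 nM 125I-ZM241385, 0.5 nM A2B ligand. Full curves 10^-11–10^-5 M, seven concentrations, four determinations each. Filtration, γ-counting, Ki derived.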

T2 sequence (P29274 whole entry): as the sequence (P29274 whole entry, looked up, one chain of several) above

On to `CCCn1c(=O)c2nc([C@]34CC[C@](C=O)(CC3)CC4)[nH]c2n(CCC)c1=O`, for which the Ki in experiment [1] was determined as 15 nM; in experiment [2], 799 nM. Also, the Activity in [3] is 14%; in experiment [4], 76%. Besides, the Ratio Ki in experiment [5] came to 53.
Consider `CCCn1c(=O)c2nc([C@]34CC[C@](C(=O)N(C)CC(=O)OC)(CC3)CC4)[nH]c2n(CCC)c1=O`, for which the Ki in experiment [1] is 112 nM; in experiment [2] it was greater than 10000 nM; in experiment [6], 296 nM. The molecule also gave an Activity in experiment [4] of 88%. Also, the Ratio Ki in [5] is greater than 89.
`CCCn1c(=O)c2nc([C@H]3CC[C@H](C(=O)NCCN(C)C)CC3)[nH]c2n(CCC)c1=O`: the inhibition constant (Ki) in experiment [1] was found to be 12 nM; in [2], 168 nM. Besides, the Activity in experiment [3] was 16%; in experiment [4] it was 91%. Moreover, in [5], the Ratio Ki was determined as 14.
For the molecule `CCCn1c(=O)c2nc([C@H]3CC[C@H](C(=O)O)CC3)[nH]c2n(CCC)c1=O`, the Activity in [7] amounted to 31%; in [8] it was 75%; in experiment [3], 69%; in [4], 88%.
Consider `CCCn1c(=O)c2nc([C@]34CC[C@](C(=O)OC)(CC3)CC4)[nH]c2n(CCC)c1=O`, for which the Activity in [3] is 19%; in [4], 44%. Besides, in experiment [5], the Ratio Ki was 101.
Consider `CCCn1c(=O)c2[nH]c([C@H]3CC[C@H](NC(=O)OCc4ccccc4)CC3)nc2n(CCC)c1=O`, for which the results for the inhibition constant Ki in [1] and in experiment [2] were 109 nM and 2960 nM, respectively.
As for `CCCn1c(=O)c2nc([C@]34CC[C@](C(=O)NCCN(C)C)(CC3)CC4)[nH]c2n(CCC)c1=O`, the Ki amounted to 6 nM in [1] and 132 nM in experiment [2]. Further, the Activity in experiment [3] stood at 3%; in experiment [4], 79%. Besides, in [5], the Ratio Ki stood at 22.
With `CCCn1c(=O)c2nc([C@H]3CC[C@H](CO)CC3)[nH]c2n(CCC)c1=O`, the Activity in experiment [3] was 18%; in experiment [4] it was 77%. The Ratio Ki in experiment [5] stood at 8.
As to `CCCn1c(=O)c2nc([C@]34CC[C@](C(=O)NCC(=O)OC)(CC3)CC4)[nH]c2n(CCC)c1=O`, the Ki was determined as 8 nM in experiment [1], 681 nM in [2], 207 nM in [6] and 6700 nM in experiment [9]. Further, the Ratio Ki in experiment [5] is 85.
Regarding `CCCn1c(=O)c2nc([C@H]3CC[C@H](NC(C)=O)CC3)[nH]c2n(CCC)c1=O`, the Activity in [7] is 45%; in [8], 92%; in experiment [3] it was 38%; in experiment [4], 100%.
For `CCCCC[C@]12CC[C@](c3nc4c(=O)n(CCC)c(=O)n(CCC)c4[nH]3)(CC1)CC2` the same measures were 25%, 79%, 100% and 100%.
For `CCCn1c(=O)c2nc(C3CCC(NC(=O)OCc4ccccc4)CC3)[nH]c2n(CCC)c1=O` (mixture of isomers) the same measures were 23%, 69%, 30% and 100%.
As for `CCCn1c(=O)c2nc([C@H]3CC[C@@H](NC(C)=O)CC3)[nH]c2n(CCC)c1=O`, the Activity in experiment [7] was found to be 60%; in [8], 63%; in [3], 46%; in [4] it was 100%.
For `CCCn1c(=O)c2nc([C@H]3CC[C@H](NC(=O)OCc4ccccc4)CC3)[nH]c2n(CCC)c1=O`, the Activity was 24% in experiment [3] and 86% in [4]. In addition, the Ratio Ki in [5] stood at 27.
As to `CCCn1c(=O)c2nc([C@H]3CC[C@H](COCc4ccccc4)CC3)[nH]c2n(CCC)c1=O`, the results for the Ki in [1] and in experiment [2] were 171 nM and 2720 nM, respectively. Moreover, the values for the Activity in experiment [3] and in experiment [4] were 28% and 95%, respectively. In experiment [5], the Ratio Ki was determined as 16.
For `CCCn1c(=O)c2nc([C@]34CC[C@](C(=O)NCC(=O)O)(CC3)CC4)[nH]c2n(CCC)c1=O` the same measures were 49 nM, 7880 nM, 53%, 70% and 161.
In the case of `CCCn1c(=O)c2nc([C@]34CC[C@](C(=O)N5CCC(C(=O)O)CC5)(CC3)CC4)[nH]c2n(CCC)c1=O`, the Ki in experiment [1] stood at 96 nM; in experiment [2], 7820 nM. The Activity in experiment [3] was found to be 41%; in [4] it was 100%. Further, the Ratio Ki in experiment [5] amounted to 81.
Consider `CCCCNC(=O)[C@H]1CC[C@H](c2nc3c(=O)n(CCC)c(=O)n(CCC)c3[nH]2)CC1`, for which the Ki in [1] came out at 46 nM; in experiment [2] it was 2260 nM. Further, the Activity in [3] was determined as 11%; in experiment [4] it was 93%. In experiment [5], the Ratio Ki is 49.
With `CCCn1c(=O)c2nc([C@]34CC[C@](/C=C/C(=O)O)(CC3)CC4)[nH]c2n(CCC)c1=O`, the Ki in experiment [1] was 9.6 nM; in [2] it was 3330 nM; in experiment [6] it was 100 nM. The same molecule came in with an Activity in experiment [4] of 100%. The Ratio Ki in experiment [5] worked out at 333.
In the case of `CCCn1c(=O)c2nc([C@H]3CC[C@H](C(=O)N4CCOCC4)CC3)[nH]c2n(CCC)c1=O`, the Activity in experiment [7] was 60%; in [8], 99%; in experiment [3], 48%; in experiment [4] it was 88%.
For `CCCn1c(=O)c2[nH]c([C@]34CC[C@](C(=O)OC)(CC3)CC4)nc2n(CCC)c1=O`, the values for the Ki in [1] and in experiment [2] were 9 nM and 912 nM, respectively.
For `CCCn1c(=O)c2[nH]c([C@H]3CC[C@H](CO)CC3)nc2n(CCC)c1=O` the same measures were 41 nM and 313 nM.
Regarding `CCCn1c(=O)c2nc([C@]34CC[C@](C(=O)NCCC(=O)OC)(CC3)CC4)[nH]c2n(CCC)c1=O`, the Ki was 22 nM in [1], 1400 nM in experiment [2], 505 nM in [6] and greater than 10000 nM in [9]. Besides, the Ratio Ki in experiment [5] worked out at 63.
As to `CCCn1c(=O)c2nc([C@H]3CC[C@H](C(=O)N(CC)CC)CC3)[nH]c2n(CCC)c1=O`, the Activity in [7] came to 46%; in [8], 70%; in [3], 39%; in experiment [4] it was 100%.
`CCCn1c(=O)c2nc([C@]34CC[C@](CO)(CC3)CC4)[nH]c2n(CCC)c1=O`: the Ki in experiment [1] came to 16 nM; in experiment [2] it was 414 nM. The Activity was determined as 27% in experiment [3] and 73% in [4]. Moreover, in experiment [5], the Ratio Ki worked out at 26.
